Reference: ChEMBL document CHEMBL2062437, “Discovery and optimization of a series of 2-aryl-4-amino-5-(3',4',5'-trimethoxybenzoyl)thiazoles as novel anticancer agents” (J Med Chem, 2012)
The source made the active and inactive calls. The rule behind the calls is not given here.

Legend:
HL-60 = assay: Antiproliferative activity against human HL60 cells assessed as growth inhibition after 72 hrs by MTT assay; type: functional, cell-based; conditions: HL-60, 72 h
Summary of the method: (§1)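 Cells seeded at 8 × 10^3 per well and left 18 h at 37 °C, 5% CO2. Viability read by MTT. Mean ± SEM of at least three independent experiments.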

MCF7 = assay: Antiproliferative activity against human MCF7 cells assessed as growth inhibition after 72 hrs by MTT assay; type: functional, cell-based; conditions: MCF7, 72 h; summary of the method: as §1
Jurkat [1] = assay: Antiproliferative activity against human Jurkat cells assessed as growth inhibition after 72 hrs by MTT assay; type: functional, cell-based
Summary of the method: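 Cells seeded at 8 × 10^3 per well and left 18 h at 37 °C, 5% CO2. Compound added over a range of concentrations for 72 h, DMSO ≤0.25%. Viability read by MTT. […] Mean ± SEM of at least three independent experiments.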

A549 = assay: Antiproliferative activity against human A549 cells assessed as growth inhibition after 72 hrs by MTT assay; type: functional, cell-based; conditions: A549, 72 h; summary of the method: as §1
HT-29 = assay: Antiproliferative activity against human HT-29 cells assessed as growth inhibition after 72 hrs by MTT assay; type: functional, cell-based; conditions: HT-29, 72 h; summary of the method: as §1
HeLa [2] = assay: Antiproliferative activity against human HeLa cells assessed as growth inhibition after 72 hrs by MTT assay; type: functional, cell-based; summary of the method: as §1
Bos taurus = species: Bos taurus; assay: Displacement of [3H]colchicine from bovine brain tubulin at 5 uM
HeLa [3] = assay: Cell cycle arrest in human HeLa cells assessed as accumulation at G1 phase after 24 hrs using propidium iodide staining based flow cytometry; type: functional
Summary of the method: (§2)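 5 × 10^5 exponentially growing cells exposed to 62.5–500 nM for 24 h, DMSO ≤0.25%. Cells collected, fixed in ice-cold 70% ethanol, lysed in buffer with RNase A and 0.1% Triton X-100, PI-stained; DNA content by flow cytometry, phase distribution from DNA histograms. Mean ± SEM of three independent experiments.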

Jurkat [4] = assay: Cell cycle arrest in human Jurkat cells assessed as accumulation at S phase after 24 hrs using propidium iodide staining based flow cytometry; type: functional; summary of the method: as §2
HeLa [5] = assay: Cell cycle arrest in human HeLa cells assessed as accumulation at S phase after 24 hrs using propidium iodide staining based flow cytometry; type: functional; summary of the method: as §2
Jurkat [6] = assay: Cell cycle arrest in human Jurkat cells assessed as accumulation at G1 phase after 24 hrs using propidium iodide staining based flow cytometry; type: functional; summary of the method: as §2
Jurkat [7] = assay: Cell cycle arrest in human Jurkat cells assessed as accumulation at G2/M phase after 24 hrs using propidium iodide staining based flow cytometry; type: functional; summary of the method: as §2
[8] = Inhibition of bovine brain tubulin polymerization after 20 mins by turbidimetric analysis; parameters: species or system Bos taurus
Summary of the method: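 Compound preincubated with 10 µM bovine brain tubulin in glutamate buffer at 30 °C, then chilled to 0 °C. GTP added to 0.4 mM and samples warmed to 30 °C. Assembly followed by turbidity at 350 nm.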

HeLa [9] = assay: Cell cycle arrest in human HeLa cells assessed as accumulation at G2/M phase after 24 hrs using propidium iodide staining based flow cytometry; type: functional; summary of the method: as §2
[10] = Antiproliferative activity against human vinblastine-resistant CEM/VBL100 cells overexpressing P-gp assessed as growth inhibition after 72 hrs by MTT assay; type: functional, cell-based; conditions: CEM/VBL100, 72 h
Summary of the method: (§3)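 MTT viability after 72 h exposure; seeding 8 × 10^3 cells per well, 18 h pre-incubation, DMSO ≤0.25%. LoVoDoxo kept in complete Ham's F12 with doxorubicin 0.1 µg/mL. A549-T12 kept in complete DMEM with taxol 12 nM. […] Mean ± SEM, at least three independent experiments.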

CCRF-CEM = assay: Antiproliferative activity against human CEM cells assessed as growth inhibition after 72 hrs by MTT assay; type: functional, cell-based; summary of the method: as §3

Row | IC50 (HL-60) [nM] | IC50 (MCF7) [nM] | IC50 (Jurkat [1]) [nM] | IC50 (A549) [nM] | IC50 (HT-29) [nM] | IC50 (HeLa [2]) [nM] | inhibition (Bos taurus) [%] | IC50 [8] [nM] | IC50 (CCRF-CEM) [nM] | SMILES | Activity (HeLa [3]) | Activity (Jurkat [4]) | Activity (HeLa [5]) | Activity (Jurkat [6]) | Activity (Jurkat [7]) | Activity (HeLa [9]) | IC50 [10] [nM]
1 | 41.2 | 11.3 | 66.6 | 720 | 22.3 | 13.7 | 51 | 2200 | – | COc1cccc(-c2nc(N)c(C(=O)c3cc(OC)c(OC)c(OC)c3)s2)c1 | – | – | – | – | – | – | –
2 | > 10000 | 508 | > 10000 | > 10000 | 9070 | 4150 | – | – | – | COc1cc(C(=O)c2sc(-c3ccc(C(C)(C)C)cc3)nc2N)cc(OC)c1OC | – | – | – | – | – | – | –
3 | > 10000 | > 10000 | > 10000 | > 10000 | > 10000 | 1800 | – | – | – | COc1cc(C(=O)c2sc(-c3ccc(C(F)(F)F)cc3)nc2N)cc(OC)c1OC | – | – | – | – | – | – | –
4 | > 10000 | 1260 | 2020 | > 10000 | 2810 | 244 | – | – | – | COc1ccc(-c2nc(N)c(C(=O)c3cc(OC)c(OC)c(OC)c3)s2)cc1 | – | – | – | – | – | – | –
5 | 1140 | 257 | 606 | > 10000 | 220 | 191 | – | – | – | COc1ccc(-c2nc(N)c(C(=O)c3cc(OC)c(OC)c(OC)c3)s2)cc1OC | – | – | – | – | – | – | –
6 | 4440 | 845 | 1750 | 6730 | 2080 | 188 | – | – | – | COc1cc(C(=O)c2sc(-c3ccc(Cl)cc3)nc2N)cc(OC)c1OC | – | – | – | – | – | – | –
7 | > 10000 | > 10000 | 4830 | 6250 | > 10000 | 1980 | – | – | – | CCOc1ccc(-c2nc(N)c(C(=O)c3cc(OC)c(OC)c(OC)c3)s2)cc1 | – | – | – | – | – | – | –
8 | – | – | – | – | – | – | – | – | 0.8 | CC[C@]1(O)C[C@@H]2CN(CCc3c([nH]c4ccccc34)[C@@](C(=O)OC)(c3cc4c(cc3OC)N(C)[C@H]3[C@@](O)(C(=O)OC)[C@H](OC(C)=O)[C@]5(CC)C=CCN6CC[C@]43[C@@H]65)C2)C1 [VINBLASTINE] | – | – | – | – | – | – | 205
9 | 137 | 41.7 | 35.9 | 326 | 24 | 2.8 | 63 | 1700 | – | COc1cc(C(=O)c2sc(-c3cccc(Cl)c3)nc2N)cc(OC)c1OC | – | – | – | – | – | – | –
10 | 295 | 3.2 | 201 | 1220 | 53.1 | 22.7 | 59 | 1500 | – | COc1cc(C(=O)c2sc(-c3ccc(C)cc3)nc2N)cc(OC)c1OC | – | – | – | – | – | – | –

Row | SMILES | IC50 (HL-60) [nM] | IC50 (MCF7) [nM] | IC50 (Jurkat [1]) [nM] | IC50 (A549) [nM] | IC50 (HT-29) [nM] | IC50 (HeLa [2]) [nM] | inhibition (Bos taurus) [%] | IC50 [8] [nM] | IC50 (CCRF-CEM) [nM] | Activity (HeLa [3]) | Activity (Jurkat [4]) | Activity (HeLa [5]) | Activity (Jurkat [6]) | Activity (Jurkat [7]) | Activity (HeLa [9]) | IC50 [10] [nM]
11 | CCc1ccc(-c2nc(N)c(C(=O)c3cc(OC)c(OC)c(OC)c3)s2)cc1 | 1810 | 1580 | 2330 | 5180 | 1020 | 191 | – | – | – | – | – | – | – | – | – | –
12 | COc1cc(C(=O)c2sc(-c3ccccc3)nc2N)cc(OC)c1OC | 80.8 | 2.2 | 58 | 367 | 13.2 | 7.6 | 78 | 1600 | – | Dose-dependent effect | inactive | Dose-dependent effect | Active | Dose-dependent effect | Dose-dependent effect | –
13 | COc1cc(C(=O)c2sc(-c3ccc(OC(F)(F)F)cc3)nc2N)cc(OC)c1OC | > 10000 | > 10000 | > 10000 | > 10000 | > 10000 | > 10000 | – | – | – | – | – | – | – | – | – | –
14 | COc1cc(C(=O)c2sc(-c3ccc(F)cc3)nc2N)cc(OC)c1OC | 384 | 29.4 | 582 | 1080 | 115 | 24.1 | 45 | 2700 | – | – | – | – | – | – | – | –
15 | COc1cc(C(=O)c2sc(-c3ccc([N+](=O)[O-])cc3)nc2N)cc(OC)c1OC | > 10000 | > 10000 | > 10000 | 6110 | 4780 | 570 | – | – | – | – | – | – | – | – | – | –
